Measured values taken from ChEMBL document CHEMBL2203235, “Optimization of a natural product-based class of γ-secretase modulators” (J Med Chem, 2012).
One block for each compound: values may come before it.

Key:
Liver microsomes [1] = assay: Metabolic stability in human liver microsomes at 1 uM after 60 mins by LC/MS/MS analysis; settings: 1 h
CHO-2B7 [2] = assay: Modulation of gamma secretase in CHO-2B7 cells assessed as reduction in amyloid beta 40 level at 4 mM after 5 hrs by MSD ELISA; assay type: cell-based; design: scale not given: the % may be the effect or the level left; settings: Cricetulus griseus
[3] = Modulation of gamma secretase in CHO-2B7 cells assessed as reduction in amyloid beta 42 level after 5 hrs by MSD ELISA; assay type: cell-based; settings: Cricetulus griseus, CHO-2B7, 5 h
[4] = (§1) Metabolic stability in human liver microsomes assessed as compound remaining at 1 uM at 60 mins by LC/MS/MS analysis in absence of NADPH; assay type: ADME, Microsome; settings: liver microsomes, read-out: Stability
Method in brief: (§2)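 Human liver microsomes were run without NADPH as a qualitative read of susceptibility to enzymatic hydrolysis. The read-out was percent parent remaining at 60 min.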

[5] = Metabolic stability in human liver microsomes assessed as compound remaining at 1 uM at 60 mins by LC/MS/MS analysis in presence of NADPH; assay type: ADME, Microsome; settings: read-out: Stability
CHO-2B7 [6] = assay: Modulation of gamma secretase in CHO-2B7 cells assessed as reduction in amyloid beta 40 level at 4 uM after 5 hrs by MSD ELISA; assay type: cell-based; design: scale not given: the % may be the effect or the level left; settings: Cricetulus griseus
CHO-2B7 [7] = assay: Modulation of gamma secretase in CHO-2B7 cells assessed as reduction in amyloid beta 40 level at 20 uM after 5 hrs by MSD ELISA; assay type: cell-based; design: scale not given: the % may be the effect or the level left; settings: Cricetulus griseus
[8] = Modulation of gamma-secretase assessed as reduction in amyloid beta 42 level by cell based assay
[9] = Modulation of gamma secretase in CHO-2B7 cells assessed as reduction in amyloid beta 40 level after 5 hrs by MSD ELISA; assay type: cell-based; settings: Cricetulus griseus, CHO-2B7, 5 h
[10] = Plasma concentration in CD1 mouse at 1 mg/kg, iv at 6 hrs
[11] = Ratio of drug uptake in brain to plasma in CD1 mouse at 1 mg/kg, iv at 6 hrs; settings: brain and plasma
[12] = Drug uptake in CD1 mouse brain at 1 mg/kg, iv at 6 hrs
CHO-2B7 [13] = assay: Modulation of gamma secretase in CHO-2B7 cells assessed as reduction in amyloid beta 40 level at 100 uM after 5 hrs by MSD ELISA; assay type: cell-based; design: scale not given: the % may be the effect or the level left; settings: Cricetulus griseus
CHO-2B7 [14] = assay: Modulation of gamma secretase in CHO-2B7 cells assessed as reduction in amyloid beta 42 level at 20 uM after 5 hrs by MSD ELISA; assay type: cell-based; design: scale not given: the % may be the effect or the level left; settings: Cricetulus griseus
Liver microsomes [15] = assay: as §1; assay type: ADME, Microsome; settings: microsomes, 1 h, 1 µM; method in brief: as §2

SMILES: CCO[C@@H]([C@H]1C[C@@H](C)[C@H]2[C@H](O1)[C@H](O)[C@@]1(C)[C@@H]3CC[C@H]4C(C)(C)[C@@H](O[C@H]5CN(CC(F)F)CCO5)CC[C@@]45C[C@@]35CC[C@]21C)C(C)(C)O
Stability (Liver microsomes [1]): Stable
Activity (CHO-2B7 [2]): 37%
IC50 [3]: 540 nM

SMILES: CC(=O)O[C@@H]([C@H]1C[C@@H](C)[C@H]2[C@H](O1)[C@H](O)[C@@]1(C)[C@@H]3CC[C@H]4C(C)(C)[C@@H](O[C@H]5CN([C@H]6CCNC6=O)CCO5)CC[C@@]45C[C@@]35CC[C@]21C)C(C)(C)O
remaining at 1 h, 1 µM [4]: 3%
IC50 [3]: 170 nM
remaining at 1 h, 1 µM [5]: 63%

SMILES: CCO[C@@H]([C@H]1C[C@@H](C)[C@H]2[C@H](O1)[C@H](O)[C@@]1(C)[C@@H]3CC[C@H]4C(C)(C)[C@@H](OC(=O)NCCN5CCC5)CC[C@@]45C[C@@]35CC[C@]21C)C(C)(C)O
Stability (Liver microsomes [1]): Stable
Activity (CHO-2B7 [6]): 41%
IC50 [3]: 220 nM

SMILES: CC(=O)O[C@@H]([C@H]1C[C@@H](C)[C@H]2[C@H](O1)[C@H](O)[C@@]1(C)[C@@H]3CC[C@H]4C(C)(C)[C@@H](O[C@H]5CN(C6COC6)CCO5)CC[C@@]45C[C@@]35CC[C@]21C)C(C)(C)O
remaining at 1 h, 1 µM [4]: 1%
Activity (CHO-2B7 [7]): 35%
IC50 [3]: 170 nM
remaining at 1 h, 1 µM [5]: 1%

SMILES: CC(=O)O[C@@H]([C@H]1C[C@@H](C)[C@H]2[C@H](O1)[C@H](O)[C@@]1(C)[C@@H]3CC[C@H]4C(C)(C)[C@@H](O[C@@H]5OC[C@@H](O)[C@H](O)[C@H]5O)CC[C@@]45C[C@@]35CC[C@]21C)C(C)(C)O
IC50 [8]: 60 nM

remaining at 1 h, 1 µM [4]: 107%
IC50 [3]: ≥ 20000 nM
remaining at 1 h, 1 µM [5]: 81%
SMILES: C[C@@H]1C[C@H]([C@H](O)C(C)(C)O)O[C@H]2[C@H]1[C@@]1(C)CC[C@@]34C[C@@]35CC[C@H](O[C@H]3CN(C6COC6)CCO3)C(C)(C)[C@@H]5CC[C@H]4[C@]1(C)[C@H]2O

SMILES: CC(C)[C@@H](OC(=O)N1CCC1)[C@H]1C[C@@H](C)[C@H]2[C@H](O1)[C@H](O)[C@@]1(C)[C@@H]3CC[C@H]4C(C)(C)[C@@H](OC(=O)N5CCN(C)CC5)CC[C@@]45C[C@@]35CC[C@]21C
Stability (Liver microsomes [1]): Stable
IC50 [9]: 8200 nM
concentration at 6 h [10]: 450 nM
IC50 [3]: 170 nM
Kp at 6 h [11]: 0.03
concentration at 6 h [12]: 14 nM

SMILES: CC(=O)OC[C@H]1C[C@@H](C)[C@H]2[C@H](O1)[C@H](O)[C@@]1(C)[C@@H]3CC[C@H]4C(C)(C)[C@@H](O[C@H]5CN(C(=O)CC6CC6)CCO5)CC[C@@]45C[C@@]35CC[C@]21C
remaining at 1 h, 1 µM [4]: 23%
Activity (CHO-2B7 [13]): 66%
IC50 [3]: 240 nM

SMILES: CC(C)[C@@H](OC(=O)N(C)C)[C@H]1C[C@@H](C)[C@H]2[C@H](O1)[C@H](O)[C@@]1(C)[C@@H]3CC[C@H]4C(C)(C)[C@@H](OC(=O)N5CCC5)CC[C@@]45C[C@@]35CC[C@]21C
Activity (CHO-2B7 [14]): 0%
Stability (Liver microsomes [15]): 127%
Activity (CHO-2B7 [7]): 0%

Stability (Liver microsomes [1]): Stable
IC50 [3]: 250 nM
SMILES: CCO[C@@H]([C@H]1C[C@@H](C)[C@H]2[C@H](O1)[C@H](O)[C@@]1(C)[C@@H]3CC[C@H]4C(C)(C)[C@@H](O[C@H]5CN(CC(=O)N6CCC6)CCO5)CC[C@@]45C[C@@]35CC[C@]21C)C(C)(C)O
Activity (CHO-2B7 [2]): 39%

SMILES: C[C@@H]1C[C@H]([C@H](O)C(C)(C)O)O[C@H]2[C@H]1[C@@]1(C)CC[C@@]34C[C@@]35CC[C@H](O[C@H]3CNCCO3)C(C)(C)[C@@H]5CC[C@H]4[C@]1(C)[C@H]2O
remaining at 1 h, 1 µM [4]: 112%
IC50 [3]: 1600 nM
remaining at 1 h, 1 µM [5]: 40%

SMILES: CC(=O)O[C@@H]([C@H]1C[C@@H](C)[C@H]2[C@H](O1)[C@H](O)[C@@]1(C)[C@@H]3CC[C@H]4C(C)(C)[C@@H](OC(=O)NC5CNC5)CC[C@@]45C[C@@]35CC[C@]21C)C(C)(C)O
IC50 [9]: 15000 nM
IC50 [8]: 47 nM
remaining at 1 h, 1 µM [4]: 21%
IC50 [3]: 47 nM

Stability (Liver microsomes [1]): Stable
IC50 [3]: 270 nM
SMILES: CCO[C@@H]([C@H]1C[C@@H](C)[C@H]2[C@H](O1)[C@H](O)[C@@]1(C)[C@@H]3CC[C@H]4C(C)(C)[C@@H](O[C@H]5CN(CC(=O)N(C)C)CCO5)CC[C@@]45C[C@@]35CC[C@]21C)C(C)(C)O
Activity (CHO-2B7 [2]): 38%
